Results pooled from the literature.
Each line is one published result; the experiments were not run side by side.

`Cc1nc(-c2cnc(NC(C)C)n(C)c2=O)ccc1Oc1ccnc(-c2cnn(C)c2)c1` gave an AUC(0-t) of 179 µg·h/mL (female mouse; plasma; oral; 30 mg/kg; single dose).
For `NC[C@@H]1O[C@H](O[C@H]2[C@@H](O)[C@H](O[C@@H]3[C@@H](O)[C@H](N)C[C@H](N)[C@H]3O[C@H]3O[C@H](CO)[C@@H](O)[C@H](O)[C@H]3N)O[C@@H]2CO)[C@H](N)[C@@H](O)[C@@H]1O`, the AUC was 30600 ng·h/mL (male BALB/c mouse; plasma; intravenous; 15 mg/kg).
With `CC1(C)c2nc(-c3ccc(F)cc3)c(Nc3ccc(F)cc3)n2CCN1C(=O)CN` the AUC was 0.78 µM·h (mouse; plasma; oral; 2 mg/kg).
With `CC(C)(C)c1ccc(O)c(CN(Cc2cc(C(C)(C)C)ccc2O)C2CCC(NC(N)=O)CC2)c1` (centres unmarked) the AUC(0-inf) was 6180 ng·h/mL (male C57BL/6 mouse; plasma; intraperitoneal; 5 mg/kg; single dose).
`CC[C@H](C)[C@@H]1NC(=O)[C@@](C)(NC(=O)[C@H](CCCNC(=N)N)NC(=O)[C@H](CC(C)C)NC(=O)[C@@H](NC(=O)[C@H](CCC(N)=O)NC(=O)[C@H](CC(C)C)NC(C)=O)[C@@H](C)O)CCCC=CCCC[C@@](C)(C(=O)N[C@@H](CC(C)C)C(=O)N[C@@H](Cc2ccc3ccccc3c2)C(N)=O)NC(=O)[C@H](CCCNC(=N)N)NC(=O)[C@H](CCC(N)=O)NC1=O` gave an AUC(0-inf) of 126000 ng·h/mL (male BALB/c mouse; plasma; intravenous; 5 mg/kg).
With `Cc1ccc2cncc(N3CCc4c(cc(Cn5ccnc5)cc4-c4cn(C)nc4C(F)(F)F)C3=O)c2c1` the AUC(0-inf) was 36300 ng·h/mL (male CD-1 mouse; plasma; oral; 50 mg/kg).
The AUC of `CNC(=O)[C@H](Cc1c[nH]cn1)NC(=O)CN(CCCc1ccccc1)CC(=O)OC` is reported as 1000 ng·h/mL (male C57BL/6 mouse; plasma; intraperitoneal; 30 mg/kg).
The AUC of `CCN1CCN(Cc2cc(NC(=O)c3ccc(C)c(-c4ccc5nc(NC(=O)C6CC6)cn5n4)c3)cc(C(F)(F)F)c2)CC1` is reported as 1070 ng·h/mL (Swiss mouse; plasma; intraperitoneal; 3 mg/kg).
For `CC(C)(O)c1cn(-c2ccc(-c3cc(F)c(CO)c(S(C)(=O)=O)c3)cc2)c(C(C)(C)c2cccc(F)c2Cl)n1`, the AUC was 6.9 µM·h (male C57BL/6 mouse; serum; oral; 10 mg/kg).
`OC[C@H]1O[C@@H](c2ccc(Cl)c(Cc3ccc(O[C@H]4CCOC4)cc3)c2)[C@H](O)[C@@H](O)[C@@H]1O` gave an AUC of 741 ng·h/mL (CD-1 mouse; plasma; oral; 10 mg/kg).
With `CCc1cc(OC)c2nccc(N3CCc4c(cc(Cn5ccnc5)cc4-c4cn(C)nc4C(F)(F)F)C3=O)c2c1` the AUC(0-inf) was 3330 ng·h/mL (male CD-1 mouse; plasma; intravenous; 3 mg/kg).
For `CC(C)(O)c1cn(-c2ccc(-c3cc(F)c(CO)c(S(C)(=O)=O)c3)cc2F)c(C(C)(C)c2c(Cl)cccc2Cl)n1`, the AUC was 7.4 µM·h (male C57BL/6 mouse; serum; oral; 10 mg/kg).
`CC(C)Oc1c(NC(=O)c2ccc(NC(=O)[C@H](CC(N)=O)NC(=O)c3ccc(NC(=O)c4ccc(C#N)cc4)cc3)cc2)ccc(C(=O)Nc2ccc(C(=O)O)cc2)c1O` has an AUC of 517 ng·h/mL (male CD-1 mouse; plasma; subcutaneous; 5 mg/kg; single dose).
`CNC(=O)[C@H](Cc1c[nH]cn1)NC(=O)CN(CCCc1ccccc1)CC(=O)O` has an AUC of 3600 ng·h/mL (male C57BL/6 mouse; plasma; intraperitoneal; 30 mg/kg).
